Assay results reported in ChEMBL document CHEMBL1250448, “Inhibitor hijacking of Akt activation” (Nat Chem Biol, 2009).

Key:
[1] = target: Ribosomal protein S6 kinase alpha-5 (Homo sapiens) (UniProt O75582); assay: Inhibition of RPS6KA5 at 1 uM in presence of 10 uM ATP by Select Screen kinase assay relative to untreated control
In short: (§1)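 Commercial SelectScreen profiling panel of 220 purified kinases. Each kinase was tested at a single inhibitor concentration of 1 μM, and activity was expressed as percent inhibition.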

[2] = target: Tyrosine-protein kinase Yes (Homo sapiens) (UniProt P07947); assay: Inhibition of YES1 at 1 uM in presence of 10 uM ATP by Select Screen kinase assay relative to untreated control; in short: as §1
Tyrosine-protein kinase Yes (Homo sapiens), sequence (P07947 2-543 limits assumed): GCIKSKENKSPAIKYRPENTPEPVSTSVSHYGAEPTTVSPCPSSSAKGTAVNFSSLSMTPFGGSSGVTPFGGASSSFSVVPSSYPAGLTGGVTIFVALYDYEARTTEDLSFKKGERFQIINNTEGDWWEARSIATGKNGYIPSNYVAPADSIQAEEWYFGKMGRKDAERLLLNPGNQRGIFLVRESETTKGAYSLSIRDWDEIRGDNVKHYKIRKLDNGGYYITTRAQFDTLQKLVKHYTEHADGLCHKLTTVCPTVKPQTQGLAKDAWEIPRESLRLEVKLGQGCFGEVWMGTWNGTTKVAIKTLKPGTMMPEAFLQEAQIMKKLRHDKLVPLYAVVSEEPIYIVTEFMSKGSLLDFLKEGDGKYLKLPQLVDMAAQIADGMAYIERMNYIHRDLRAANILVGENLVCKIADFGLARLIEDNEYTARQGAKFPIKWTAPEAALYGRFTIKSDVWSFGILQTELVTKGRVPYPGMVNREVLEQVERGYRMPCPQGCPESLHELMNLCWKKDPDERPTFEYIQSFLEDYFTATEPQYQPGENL

[3] = target: Dual specificity tyrosine-phosphorylation-regulated kinase 1A (Homo sapiens) (UniProt Q13627); assay: Inhibition of DYRK1A at 1 uM in presence of 10 uM ATP by Select Screen kinase assay relative to untreated control
In short: (§2)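 Single-point screen at 1 μM against a panel of 220 purified kinases, run by Invitrogen staff as a SelectScreen profiling service. Read-out is percent inhibition of kinase activity.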

[4] = target: T1, Ephrin type-B receptor 1 (Homo sapiens) (UniProt P54762); assay: Inhibition of EPHB1 at 1 uM in presence of 10 uM ATP by Select Screen kinase assay relative to untreated control; in short: as §2
T1 sequence (whole entry): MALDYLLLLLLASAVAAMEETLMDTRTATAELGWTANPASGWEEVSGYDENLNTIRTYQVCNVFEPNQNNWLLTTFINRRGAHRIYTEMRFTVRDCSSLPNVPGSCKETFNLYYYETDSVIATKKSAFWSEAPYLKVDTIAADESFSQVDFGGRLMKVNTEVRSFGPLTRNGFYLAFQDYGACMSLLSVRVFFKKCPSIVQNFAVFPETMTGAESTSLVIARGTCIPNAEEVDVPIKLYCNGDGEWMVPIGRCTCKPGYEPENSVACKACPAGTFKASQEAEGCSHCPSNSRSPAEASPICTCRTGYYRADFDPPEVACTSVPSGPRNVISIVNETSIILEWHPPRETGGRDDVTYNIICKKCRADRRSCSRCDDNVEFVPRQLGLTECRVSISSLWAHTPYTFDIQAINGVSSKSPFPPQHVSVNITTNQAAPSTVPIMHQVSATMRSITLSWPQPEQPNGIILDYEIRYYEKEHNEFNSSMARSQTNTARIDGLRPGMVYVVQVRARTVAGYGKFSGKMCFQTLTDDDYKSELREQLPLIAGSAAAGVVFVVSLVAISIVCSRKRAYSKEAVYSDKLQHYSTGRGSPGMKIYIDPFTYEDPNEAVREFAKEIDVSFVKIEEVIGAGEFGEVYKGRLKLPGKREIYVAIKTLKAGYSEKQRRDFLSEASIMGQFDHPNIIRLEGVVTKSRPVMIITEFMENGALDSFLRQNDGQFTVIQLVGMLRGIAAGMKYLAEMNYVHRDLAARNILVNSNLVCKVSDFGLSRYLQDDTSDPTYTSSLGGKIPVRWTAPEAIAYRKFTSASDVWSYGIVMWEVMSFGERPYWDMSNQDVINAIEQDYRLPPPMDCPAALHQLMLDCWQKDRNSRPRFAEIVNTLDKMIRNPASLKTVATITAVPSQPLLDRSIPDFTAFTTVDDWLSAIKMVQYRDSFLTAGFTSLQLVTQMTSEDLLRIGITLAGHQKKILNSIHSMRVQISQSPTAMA

[5] = target: Fibroblast growth factor receptor 4 (Homo sapiens) (UniProt P22455); assay: Inhibition of FGFR4 at 1 uM in presence of 10 uM ATP by Select Screen kinase assay relative to untreated control
Fibroblast growth factor receptor 4 (Homo sapiens), sequence (P22455 22-802 limits assumed): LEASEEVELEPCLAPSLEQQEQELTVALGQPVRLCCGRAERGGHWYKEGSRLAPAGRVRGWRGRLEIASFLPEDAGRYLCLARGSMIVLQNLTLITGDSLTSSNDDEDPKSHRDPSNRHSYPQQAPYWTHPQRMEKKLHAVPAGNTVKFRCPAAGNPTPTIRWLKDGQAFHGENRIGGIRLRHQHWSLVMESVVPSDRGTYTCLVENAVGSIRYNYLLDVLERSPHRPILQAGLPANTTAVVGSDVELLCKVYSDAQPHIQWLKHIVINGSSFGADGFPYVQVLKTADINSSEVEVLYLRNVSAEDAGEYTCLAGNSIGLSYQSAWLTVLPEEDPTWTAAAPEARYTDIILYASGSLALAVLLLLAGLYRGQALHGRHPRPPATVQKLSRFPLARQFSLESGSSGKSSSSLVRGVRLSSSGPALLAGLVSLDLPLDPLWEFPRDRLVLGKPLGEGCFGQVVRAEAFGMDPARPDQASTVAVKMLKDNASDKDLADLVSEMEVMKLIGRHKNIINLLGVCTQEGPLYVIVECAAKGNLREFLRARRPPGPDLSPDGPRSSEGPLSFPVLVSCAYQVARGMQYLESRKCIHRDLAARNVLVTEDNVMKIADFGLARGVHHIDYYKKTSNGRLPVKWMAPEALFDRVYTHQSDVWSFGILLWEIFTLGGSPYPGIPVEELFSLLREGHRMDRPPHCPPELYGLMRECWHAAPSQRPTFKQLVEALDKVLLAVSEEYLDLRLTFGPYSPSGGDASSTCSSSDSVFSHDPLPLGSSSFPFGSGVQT
In short: (§3)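 Single-concentration profiling at 1 μM against a panel of 220 purified kinases, run as an outsourced SelectScreen kinase profiling service. Activity is expressed as percent inhibition.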

[6] = target: T2, Inhibitor of nuclear factor kappa-B kinase subunit beta (Homo sapiens) (UniProt O14920); assay: Inhibition of IKBKB at 1 uM in presence of 10 uM ATP by Select Screen kinase assay relative to untreated control; in short: as §3
T2 sequence (whole entry): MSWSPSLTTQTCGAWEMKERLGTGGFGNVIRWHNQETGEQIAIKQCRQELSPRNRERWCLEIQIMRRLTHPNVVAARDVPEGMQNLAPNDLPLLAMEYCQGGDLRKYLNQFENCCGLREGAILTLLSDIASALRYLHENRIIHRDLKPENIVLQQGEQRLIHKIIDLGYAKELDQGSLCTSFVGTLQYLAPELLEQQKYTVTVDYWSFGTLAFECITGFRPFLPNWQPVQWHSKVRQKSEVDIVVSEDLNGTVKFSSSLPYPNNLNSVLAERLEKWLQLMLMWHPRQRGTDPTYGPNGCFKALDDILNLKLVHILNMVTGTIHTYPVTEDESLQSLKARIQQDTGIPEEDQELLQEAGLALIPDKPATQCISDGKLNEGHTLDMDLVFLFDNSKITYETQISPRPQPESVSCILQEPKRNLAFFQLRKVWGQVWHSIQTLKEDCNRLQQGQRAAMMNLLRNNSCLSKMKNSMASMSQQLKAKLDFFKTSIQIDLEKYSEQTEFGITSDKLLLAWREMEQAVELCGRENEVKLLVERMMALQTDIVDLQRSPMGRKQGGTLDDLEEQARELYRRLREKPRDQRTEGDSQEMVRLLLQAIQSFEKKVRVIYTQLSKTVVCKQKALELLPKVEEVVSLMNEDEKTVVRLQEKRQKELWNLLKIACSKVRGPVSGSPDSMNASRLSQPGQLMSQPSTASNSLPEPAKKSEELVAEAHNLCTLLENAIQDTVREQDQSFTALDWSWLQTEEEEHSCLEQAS

[7] = target: Serine/threonine-protein kinase PAK 5 (Homo sapiens) (UniProt Q9P286); assay: Inhibition of PAK7 at 1 uM in presence of 10 uM ATP by Select Screen kinase assay relative to untreated control; in short: as §1
Serine/threonine-protein kinase PAK 5 (Homo sapiens), sequence (Q9P286 whole entry, looked up): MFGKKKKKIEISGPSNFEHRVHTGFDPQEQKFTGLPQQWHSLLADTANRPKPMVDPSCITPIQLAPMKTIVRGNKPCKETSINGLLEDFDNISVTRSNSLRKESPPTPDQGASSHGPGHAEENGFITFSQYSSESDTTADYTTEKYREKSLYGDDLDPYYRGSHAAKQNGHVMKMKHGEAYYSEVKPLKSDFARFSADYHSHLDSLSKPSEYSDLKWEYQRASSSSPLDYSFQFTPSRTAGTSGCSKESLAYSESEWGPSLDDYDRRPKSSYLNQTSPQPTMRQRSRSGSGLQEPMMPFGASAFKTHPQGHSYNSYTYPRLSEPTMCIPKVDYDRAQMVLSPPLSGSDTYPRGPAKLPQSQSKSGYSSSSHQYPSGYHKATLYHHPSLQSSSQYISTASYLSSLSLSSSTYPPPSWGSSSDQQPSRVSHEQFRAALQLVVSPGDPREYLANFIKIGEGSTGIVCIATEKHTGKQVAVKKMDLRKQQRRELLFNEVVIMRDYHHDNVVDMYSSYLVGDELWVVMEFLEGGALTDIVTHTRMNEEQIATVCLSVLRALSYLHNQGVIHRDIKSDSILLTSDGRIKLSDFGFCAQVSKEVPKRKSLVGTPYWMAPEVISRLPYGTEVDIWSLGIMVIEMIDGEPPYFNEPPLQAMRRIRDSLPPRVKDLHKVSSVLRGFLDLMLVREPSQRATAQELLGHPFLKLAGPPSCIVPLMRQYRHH

[8] = tested on: Platelet-derived growth factor receptor alpha (Homo sapiens), P16234 [D842V]; assay: Inhibition of PDGFRalpha D842V mutant at 1 uM in presence of 10 uM ATP by Select Screen kinase assay relative to untreated control; in short: as §1
Platelet-derived growth factor receptor alpha (Homo sapiens), P16234 [D842V], sequence (P16234 whole entry D842V, canonical isoform): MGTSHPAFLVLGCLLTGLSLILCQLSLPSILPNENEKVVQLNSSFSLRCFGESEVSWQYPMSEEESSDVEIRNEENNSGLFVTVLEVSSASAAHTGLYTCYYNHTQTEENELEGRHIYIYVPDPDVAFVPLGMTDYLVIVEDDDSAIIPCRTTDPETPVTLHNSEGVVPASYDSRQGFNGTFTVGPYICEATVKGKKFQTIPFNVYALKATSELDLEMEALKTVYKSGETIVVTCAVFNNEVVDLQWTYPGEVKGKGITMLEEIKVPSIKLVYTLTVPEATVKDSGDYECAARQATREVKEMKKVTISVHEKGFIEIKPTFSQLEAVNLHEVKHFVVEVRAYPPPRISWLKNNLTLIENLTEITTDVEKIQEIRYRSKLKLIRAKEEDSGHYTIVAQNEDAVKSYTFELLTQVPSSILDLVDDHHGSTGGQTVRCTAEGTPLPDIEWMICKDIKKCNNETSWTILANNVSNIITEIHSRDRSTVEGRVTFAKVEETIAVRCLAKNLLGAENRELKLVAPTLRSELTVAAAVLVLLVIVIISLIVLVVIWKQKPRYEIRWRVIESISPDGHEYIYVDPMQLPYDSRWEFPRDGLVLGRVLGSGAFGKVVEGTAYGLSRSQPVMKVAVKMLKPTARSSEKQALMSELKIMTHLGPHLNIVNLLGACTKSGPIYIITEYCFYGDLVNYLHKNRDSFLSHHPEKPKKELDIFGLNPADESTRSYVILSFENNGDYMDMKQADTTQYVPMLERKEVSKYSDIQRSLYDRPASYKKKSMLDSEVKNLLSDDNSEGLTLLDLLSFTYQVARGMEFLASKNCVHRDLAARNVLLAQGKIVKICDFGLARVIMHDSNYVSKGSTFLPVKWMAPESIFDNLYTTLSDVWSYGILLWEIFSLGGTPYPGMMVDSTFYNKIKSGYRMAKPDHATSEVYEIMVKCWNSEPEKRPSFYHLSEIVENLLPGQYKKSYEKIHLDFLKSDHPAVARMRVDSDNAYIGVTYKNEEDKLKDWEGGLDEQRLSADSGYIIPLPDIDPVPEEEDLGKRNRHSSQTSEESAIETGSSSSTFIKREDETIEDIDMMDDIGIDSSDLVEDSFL

[9] = target: T3, Phosphorylase b kinase gamma catalytic chain, liver/testis isoform (Homo sapiens) (UniProt P15735); assay: Inhibition of PHKG2 at 1 uM in presence of 10 uM ATP by Select Screen kinase assay relative to untreated control; in short: as §1
T3 sequence (whole entry): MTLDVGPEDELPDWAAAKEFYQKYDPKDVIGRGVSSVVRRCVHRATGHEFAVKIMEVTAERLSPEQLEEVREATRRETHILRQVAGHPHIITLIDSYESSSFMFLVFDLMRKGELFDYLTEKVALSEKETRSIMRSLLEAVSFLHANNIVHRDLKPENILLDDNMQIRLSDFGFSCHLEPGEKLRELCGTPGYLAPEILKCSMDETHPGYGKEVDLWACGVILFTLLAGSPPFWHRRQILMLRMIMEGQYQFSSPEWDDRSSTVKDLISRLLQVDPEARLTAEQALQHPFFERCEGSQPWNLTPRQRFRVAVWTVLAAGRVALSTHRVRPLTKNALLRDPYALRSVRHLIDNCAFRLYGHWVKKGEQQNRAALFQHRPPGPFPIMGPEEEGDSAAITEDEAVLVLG

Ribosomal protein S6 kinase alpha-5 (Homo sapiens), sequence (O75582 whole entry, looked up): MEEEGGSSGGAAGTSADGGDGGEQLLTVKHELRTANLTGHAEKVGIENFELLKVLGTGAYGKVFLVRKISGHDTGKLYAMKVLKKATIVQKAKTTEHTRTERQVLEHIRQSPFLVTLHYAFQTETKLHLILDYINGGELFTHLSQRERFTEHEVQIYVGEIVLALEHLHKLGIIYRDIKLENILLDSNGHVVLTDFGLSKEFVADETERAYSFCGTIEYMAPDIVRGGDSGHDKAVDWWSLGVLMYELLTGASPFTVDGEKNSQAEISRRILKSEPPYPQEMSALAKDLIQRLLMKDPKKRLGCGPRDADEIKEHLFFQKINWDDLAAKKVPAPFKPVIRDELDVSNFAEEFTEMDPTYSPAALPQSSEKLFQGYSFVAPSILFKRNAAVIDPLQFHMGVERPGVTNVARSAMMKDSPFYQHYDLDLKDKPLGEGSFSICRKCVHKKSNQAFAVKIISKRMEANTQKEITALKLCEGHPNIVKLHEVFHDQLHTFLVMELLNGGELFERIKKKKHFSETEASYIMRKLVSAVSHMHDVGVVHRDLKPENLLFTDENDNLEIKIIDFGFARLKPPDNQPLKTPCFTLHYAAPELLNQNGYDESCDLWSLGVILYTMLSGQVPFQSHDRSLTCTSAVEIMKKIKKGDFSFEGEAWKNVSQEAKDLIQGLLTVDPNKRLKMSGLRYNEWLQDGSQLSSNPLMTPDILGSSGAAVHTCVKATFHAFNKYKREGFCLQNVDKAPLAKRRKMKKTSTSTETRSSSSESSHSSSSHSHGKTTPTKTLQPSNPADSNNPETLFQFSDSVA

inhibition [1] [%]	inhibition [2] [%]	inhibition [3] [%]	inhibition [4] [%]	inhibition [5] [%]	inhibition [6] [%]	inhibition [7] [%]	inhibition [8] [%]	inhibition [9] [%]	Compound
18	36	25	16	29	6	25	106	28	O=C(NCCCNc1nc(Nc2cccc(NC(=O)N3CCCC3)c2)ncc1I)c1cccs1
83	20	78	11	15	2	1	2	4	COc1ccccc1N1CCN(c2ncnc3[nH]nc(Br)c23)CC1

Compound	inhibition [1] [%]	inhibition [2] [%]	inhibition [3] [%]	inhibition [4] [%]	inhibition [5] [%]	inhibition [6] [%]	inhibition [7] [%]	inhibition [8] [%]	inhibition [9] [%]
Cc1n[nH]c2ccc(-c3cncc(OC[C@@H](N)Cc4c[nH]c5ccccc45)c3)cc12	102	20	102	1	-2	11	25	11	11
